Columns and labels:
[1] = biological target: T1, Prostaglandin G/H synthase 1 (Ovis aries, UniProt P05979); test: Inhibition of sheep seminal vesicles COX1 assessed as PGE2 production after 10 mins by ELISA
T1 sequence (P05979 whole entry): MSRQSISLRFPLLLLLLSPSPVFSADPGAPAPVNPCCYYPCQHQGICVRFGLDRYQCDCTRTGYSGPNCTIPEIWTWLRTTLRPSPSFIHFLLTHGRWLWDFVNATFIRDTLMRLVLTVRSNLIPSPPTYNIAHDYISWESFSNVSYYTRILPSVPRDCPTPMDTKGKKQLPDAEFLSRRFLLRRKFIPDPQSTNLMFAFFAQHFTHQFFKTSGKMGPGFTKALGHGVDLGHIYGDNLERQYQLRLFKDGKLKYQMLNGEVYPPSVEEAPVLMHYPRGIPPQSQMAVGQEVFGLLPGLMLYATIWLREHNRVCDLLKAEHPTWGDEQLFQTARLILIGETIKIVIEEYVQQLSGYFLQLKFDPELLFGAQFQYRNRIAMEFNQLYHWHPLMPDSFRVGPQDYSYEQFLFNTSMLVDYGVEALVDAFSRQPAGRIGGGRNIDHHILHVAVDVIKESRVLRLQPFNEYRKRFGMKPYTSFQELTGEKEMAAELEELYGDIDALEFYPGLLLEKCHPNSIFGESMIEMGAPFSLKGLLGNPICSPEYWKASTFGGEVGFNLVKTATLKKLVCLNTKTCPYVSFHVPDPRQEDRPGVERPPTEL
Summary of the method: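 Sheep seminal vesicle COX-1; reaction started with arachidonic acid, 10 min at room temperature, stopped with 27.8 μM indomethacin. PGE₂ quantified by competitive ELISA (PGE₂-acetylcholinesterase tracer, Ellman's reagent, 412 nm) against a PGE₂ standard curve. Result as % of solvent control; IC₅₀ from dose-response curves.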

[2] = Antioxidant activity assessed as DPPH scavenging activity after 30 mins; type: functional
[3] = Chemical stability assessed as degradation after 24 hrs by LC/MS/MS analysis; type: physicochemical
Summary of the method: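 Compound held 24 h at 37 °C in RPMI 1640 culture medium, the medium used for the MCF7 uptake work; remaining amount sampled at 0, 12 and 24 h as % of starting level; three runs.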

[4] = Inhibition of TNF-alpha-induced NF-kappaB activity expressed in HEK293 cells after 48 hrs by luciferase reporter gene assay; type: cell-based; details: HEK293, 48 h
[5] = test system: HL-60; test: Cell cycle arrest in human HL60 cells assessed as accumulation at sub-G1 phase at 34 uM after 24 hrs by flow cytometry; type: functional
Summary of the method: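 HL-60 cells (2 × 10⁵/well) exposed to samples for 24 h, then stained with NIM-DAPI nuclear isolation medium. Read by flow cytometry under UV excitation; percentage of cells in subG₁ taken from the DNA histogram.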

[6] = test system: RAW264.7; test: Inhibition of LPS-induced COX2 expression in mouse RAW264.7 cells at 34 uM treated 15 mins before LPS challenge measured after 18 hrs by Western blotting relative to control; type: functional
Summary of the method: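 RAW 264.7 cells pretreated 15 min with compound (34 μM), then LPS 1 μg/mL for 18 h. Lysates (30 μg protein) run on 8% SDS-PAGE and transferred to PVDF. Blocked in 5% milk/TBST, probed for iNOS and COX-2 with HRP secondary, ECL detection, β-actin internal control. Band density relative to LPS-treated control; duplicate experiments.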

[7] = test system: MCF7; test: Cellular uptake in human MCF7 cells assessed per millions cells at 50 uM after 24 hrs by LC/MS/MS analysis; type: ADME, cell-based; details: mcf7, 24 h

`O=S(=O)([O-])Oc1cc(O)cc(/C=C/c2ccc(O)cc2)c1.[K+]` showed an IC50 [1] of 3.6 µM and an IC50 [2] of 219 µM.
With `O=S(=O)([O-])Oc1ccc(/C=C/c2cc(O)cc(O)c2)cc1.[K+]` the IC50 [1] was 5.55 µM, the Stability [3] was “Stable” and the IC50 [4] was 18.2 µM. For the same compound, the Activity [5] was 2.22%.
For `O=S(=O)([O-])Oc1cc(/C=C/c2ccc(O)cc2)cc(OS(=O)(=O)[O-])c1.[K+].[K+]`, the “fold change (FC)” value [6] was 0.76 and the Drug uptake [7] was “Active”.
With `O=S(=O)([O-])Oc1ccc(/C=C/c2cc(OS(=O)(=O)[O-])cc(OS(=O)(=O)[O-])c2)cc1.[K+].[K+].[K+]` the “fold change (FC)” value [6] was 0.69.

Source: ChEMBL document CHEMBL1177719 (J Med Chem, 2010)
